Data: PubChem BioAssay
Inconclusive results are not listed.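 How the source made its calls, unless noted: active means viability at or below 27.92% in each of two runs, the all-compound median minus 4 SD; inconclusive means no clear call, values can overlap the other calls; inactive means the rest.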

Assays:
[1] = OD615 S. cerevisiae growth inhibition, permissive medium, pilot counter-assay, permissive growth control for S. cerevisiae lifespan shortening project (AID 705;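 active means growth inhibition above 25% in both replicates, a cutoff set 3 SD above the mean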); settings: OD615, 24 h, at 10 µM, hits give high values
In short: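 System: Engineered DeaD yeast | Buffer or medium: SC raffinose/galactose permissive medium | Doses: 10 µM single dose, 0.25% DMSO | Times: 24 h exposure, 30 °C | Measured by: OD615 turbidity read | Read-out: Yeast growth inhibition indicated by reduced 24 h OD615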

[2] = Restrictive medium S. cerevisiae growth inhibition, OD615, pilot screen of yeast lifespan reduction project, restrictive growth control (AID 706;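 active means growth inhibition above a set limit, 3 SD over mean compound inhibition, in both replicates, cut at about 43% in these data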;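 further: modified DeaD lifespan yeast strain shifted to restrictive glucose medium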); settings: OD615, 48 h, at 10 µM, hits give high values
In short: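 Assay system: engineered S. cerevisiae DeaD strain; Buffer or medium: CSMM-D glucose medium; Dosing: 10 µM compound, 0.25% DMSO; Times: cell pre-growth 4 h, compound exposure 48 h, 30 °C; Detection: absorbance (optical density) measured at 615 nm.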

[3] = viability gain of MRP-1-high H69AR cells under doxorubicin, pilot screen, MRP-1 activator project, CellTiter-Glo, duplicate (AID 807;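 active means viability increase at or above a cutoff of the median across tested compounds plus 3 SD, cut at about 8.5% in these data, passing the limit was not always enough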;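 further: compound pretreatment 18-22 h then 72 h combined with doxorubicin; 0% = doxorubicin alone and 100% = vehicle without doxorubicin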); settings: H69AR viability with doxorubicin, CellTiter-Glo luminescence; at 10 µM; hits give high values
[4] = growth suppression of beta-catenin knockout HCT116, pilot screen, human colon tumor cells (AID 823;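 active means cell viability at or below a set limit in both duplicate runs, the limit being the all-compound median minus 4 SD, cut at about 23% in these data, passing the limit was not always enough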;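 further: 0% = wells killed by 20 µM Hyamine and 100% = untreated DMSO cell wells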); settings: CellTiter-Glo, 60 h, at 10 µM, hits give low values
[5] = growth suppression of PTEN-deleted HCT116, pilot screen, cell-based, HCT116 clonal line, CellTiter-Glo (AID 824); settings: 60 h, at 10 µM, hits give low values;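 further: 0% = 20 µM Hyamine control and 100% = vehicle cell control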
[6] = inhibitors of the yeast RAM network, pilot screen, dse1pr::URA3 reporter, 5-FOA selection (AID 869;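 active means inhibition over a set limit, the all-compound mean plus 3 SD, in both replicate runs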;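 further: 0% = DMSO wells with no growth and 100% = 10 µM 1-NA-PP1 with full growth; RAM network block rescues cells from 5-FOA so hits raise OD615 growth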); settings: S. cerevisiae dse1pr::URA3 5-FOA growth, OD615, 2 d; at 10 µM; hits give high values; strain carries analog-sensitive mutant Cbk1 kinase
[7] = RAM signaling pathway blockade in yeast – S. cerevisiae, Pdr1DBD-CYC8 efflux-inhibited sensitized strain, primary screen (AID 1298;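 active means RAM network inhibition above 8.4% in each of two replicates, 3 SD over the compound average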;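 further: 0% = DMSO untreated cells without growth and 100% = 10 µM 1-NA-PP1 full growth; higher means more yeast growth rescued from 5-FOA killing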); settings: S. cerevisiae cbk1-as DSE1-URA3 strain, 5-FOA growth OD615, 2 d; at 50 µM; hits give high values

CCn1c(=O)c2cc(C(=O)NCCN3CCOCC3)sc2c2ccccc21
inactive: growth inhibition [1] -7.14% | growth inhibition [2] -3.89% | viability increase [3] -4.73% | viability [4] 92.2% | viability [5] 76.1% | inhibition [6] 2.47% | RAM network inhibition [7] 1.02%

Cc1ccc(C2CC(c3cccc(C)c3)n3ncnc3N2)cc1 (stereo unspecified)
inactive: growth inhibition [1] 3.83% | growth inhibition [2] 15.5% | viability increase [3] -0.97% | viability [4] 85.7% | viability [5] 86.1% | inhibition [6] 0.45% | RAM network inhibition [7] 4.74%

Cc1ccc(-c2nc(CS(=O)CC(=O)NCc3ccccn3)c(C)o2)cc1 (stereo unspecified)
inactive: growth inhibition [1] -5.48% | growth inhibition [2] 7.86% | viability increase [3] -1.49% | viability [4] 92.2% | viability [5] 90.7% | inhibition [6] 0.745% | RAM network inhibition [7] 1.38%

CCn1cc(C(=O)N2CCCC2)c(=O)c2cc(S(=O)(=O)N(C)C)ccc21
inactive: growth inhibition [1] -3.43% | growth inhibition [2] 6.6% | viability increase [3] 0.77% | viability [4] 106% | viability [5] 101% | inhibition [6] 0.825% | RAM network inhibition [7] 3.02%

CCC(C)NC(=O)CS(=O)Cc1nc(-c2cccc(C)c2)oc1C (stereo unspecified)
inactive: growth inhibition [1] -12.9% | growth inhibition [2] -5.66% | viability increase [3] -1.72% | viability [4] 99.4% | viability [5] 88.2% | inhibition [6] 1.52% | RAM network inhibition [7] 4.65%

CCOC(=O)C1CCN(C(c2cccc(OC)c2)c2sc3nc(C)nn3c2O)CC1 (stereo unspecified)
inactive: growth inhibition [1] -2.67% | growth inhibition [2] -6.39% | viability increase [3] -1.96% | viability [4] 94.2% | viability [5] 95.9% | inhibition [6] 0.11% | RAM network inhibition [7] -0.51%

Cc1cc(=O)oc2cc(OCC(O)CN3CCN(c4ccc(F)cc4)CC3)ccc12 (stereo unspecified)
inactive: growth inhibition [1] -10.4% | growth inhibition [2] -2.92% | viability increase [3] -0.12% | viability [4] 74.5% | viability [5] 80.8% | inhibition [6] 0.85% | RAM network inhibition [7] -0.18%

O=C(Nc1nnc(-c2ccc(Cl)cc2)o1)c1ccccc1Br
inactive: growth inhibition [1] 0.92% | growth inhibition [2] 20.1% | viability increase [3] -3.81% | viability [4] 68.8% | viability [5] 60.9% | inhibition [6] 0.69% | RAM network inhibition [7] 1.62%

CCCc1cc(C(=O)Nc2sc(C(C)=O)c(C)c2C(=O)OCC)no1
inactive: growth inhibition [1] -18.8% | growth inhibition [2] -30.5% | viability increase [3] -4.9% | viability [4] 86.2% | viability [5] 78.4% | inhibition [6] 1.46% | RAM network inhibition [7] 3.25%

O=C(NCc1cccs1)C1CCCN1S(=O)(=O)c1ccccc1F (stereo unspecified)
inactive: growth inhibition [1] -2.45% | growth inhibition [2] -6.33% | viability increase [3] -0.97% | viability [4] 102% | viability [5] 90.7% | inhibition [6] 0.91% | RAM network inhibition [7] 2.5%

Cn1c(=O)c2c(nc(SCCNS(=O)(=O)c3ccccc3)n2C)n(C)c1=O
inactive: growth inhibition [1] -20.6% | growth inhibition [2] -16.3% | viability increase [3] -3.87% | viability [4] 101% | viability [5] 99% | inhibition [6] 1.46% | RAM network inhibition [7] 7.66%

O=C(Nc1nnc(-c2ccccc2)s1)c1ccc(Cl)c(S(=O)(=O)N2CCOCC2)c1
inactive: growth inhibition [1] -16.8% | growth inhibition [2] -5.79% | viability increase [3] -1.65% | viability [4] 100% | viability [5] 96.2% | inhibition [6] 2.61% | RAM network inhibition [7] 1.72%

CCc1ccccc1S(=O)(=O)Cc1ccc(C(=O)N2CCN(c3ccccn3)CC2)o1
inactive: growth inhibition [1] -8.76% | growth inhibition [2] -27% | viability increase [3] -3.28% | viability [4] 84.1% | viability [5] 78% | inhibition [6] 1.54% | RAM network inhibition [7] 2.4%

CN(C(=O)c1ccc2c(c1)OCO2)C1(C(=O)NC2CCCCC2)CCCCC1
inactive: growth inhibition [1] -8.36% | growth inhibition [2] 0.39% | viability increase [3] -1.06% | viability [4] 90.6% | viability [5] 83.6% | inhibition [6] 1.91% | RAM network inhibition [7] 0.21%

CCOC(=O)CSC(CC)C(=O)Nc1nnc(C(C)C)s1 (stereo unspecified)
inactive: growth inhibition [1] 5.7% | growth inhibition [2] 9.58% | viability increase [3] -1.46% | viability [4] 94.6% | viability [5] 94.7% | inhibition [6] 1% | RAM network inhibition [7] 9.23%

O=C(Nc1c(C(=O)O)oc2ccc(Br)cc12)c1ccccc1
inactive: growth inhibition [1] -34% | growth inhibition [2] 2.99% | viability increase [3] -3.96% | viability [4] 101% | viability [5] 99.5% | inhibition [6] 2.95% | RAM network inhibition [7] -2.35%

N#CCc1nc2n(n1)Cc1ccccc1-2
inactive: growth inhibition [1] -6.24% | growth inhibition [2] -25.7% | viability increase [3] 0.02% | viability [4] 105% | viability [5] 96.8% | inhibition [6] 3.54% | RAM network inhibition [7] 2.06%

CCCNC(=O)CS(=O)Cc1nc(-c2cccc(OC)c2)oc1C (stereo unspecified)
inactive: growth inhibition [1] -6.84% | growth inhibition [2] -0.045% | viability increase [3] -2.3% | viability [4] 96.6% | viability [5] 95.2% | inhibition [6] 1.2% | RAM network inhibition [7] -0.38%
